# Diaph inh CS: counter-screen for diaphorase-based assays: diaphorase inhibitors and chemical oxidizers; 190,000 tested, 0.69% active; inhibition, % at 20 µM; AID 1217; diaphorase resazurin-to-resorufin fluorescence, NADH, 16 min; bacterial (C. kluyveri) enzyme, not human;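 active means primary screen inhibition at 20 µM above a set limit, cut at about 50% in these data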
#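 Assay system: diaphorase enzyme from Clostridium kluyveri. Quantity: enzyme working solution with 0.14 U/mL diaphorase. Schedule: reaction incubation of 16 min at room temperature. Technique: resorufin fluorescence, excitation 544 nm, emission 590 nm. Controls: No-NADH positive control and DMSO neutral control.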
# G6PDH counter: L. mesenteroides G6PDH inhibition counter-screen | 200,000 tested, 0.12% active | AID 1020 | Purified L. mesenteroides G6PDH, diaphorase/resazurin coupled fluorescence, 45 min | inhibition, % at 5 µM
# WT yeast gro inh: growth inhibition of WT yeast, mitochondrial fusion screen | mitochondrial fusion phenotypic screen, WT strain | 190,000 tested, 2.1% active | AID 1362 | inhibition, % at 10 µM; in the data active means inhibition above about 58%; tested in S. cerevisiae
# Lmaj promast: inhibitors of Leishmania major promastigote growth; Leishmania major promastigotes, resazurin fluorescence viability; inhibition, % at 10 µM; 200,000 tested, 9% active; AID 1063;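 further: promastigotes grown with compound for 44 hours at 28 °C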
# Diaphorase act: diaphorase activation or chemical reduction counter-screen. Diaphorase/resazurin coupled assay, resorufin fluorescence, 16 min; active compounds read high; 1 = vehicle wells, 0 = NADH-free wells. 190,000 tested, 0.005% active. AID 1229. activation factor at 20 µM;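 active means diaphorase activity raised at least twofold by the compound at 20 µM; inactive means activation factor below 2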
#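 Material: Clostridium kluyveri diaphorase, purified enzyme; Quantity: enzyme 0.07 U/mL final; Medium: HEPES pH 7.4 buffer with MgCl2 and Tween 20; Dosing: single compound dose of 20 µM, 1% DMSO final; Schedule: 16 min reaction at room temperature; Measured by: red resorufin fluorescence at 544/590 nm excitation/emission.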
# Numbers stand for hits; - = inactive; . = not tested or not shown. Shown are actives, neighbours in structure and some others; about 11% of the full set was active somewhere. Unless noted, no stated cut-off is given here; in the data, active means inhibition above about 50%; inactive means the rest.
SMILES,Diaph inh CS,G6PDH counter,WT yeast gro inh,Lmaj promast,Diaphorase act
Cc1nc2c(=O)n(C)c(=O)n(C)c2nc1Cl,-,-,58.1,99.7,-
O=C(NCCC1=CCCCC1)C(=O)NCC(c1ccco1)N1CCN(c2ccccc2F)CC1 (configuration not stated),-,-,-,74.2,-
Cc1ccc(C(=O)COC(=O)c2ccc3c(c2)C(=O)N(c2cccc4ncccc24)C3=O)cc1,-,-,-,76,-
CC(=O)Nc1ccc(NC(=O)c2ccc(COc3ccc4c(C)cc(=O)oc4c3)cc2)cc1,-,-,-,-,-
CCOc1ccc(N(C(=O)/C=C/C(=O)Nc2cc(C)on2)C(C(=O)NC2CCCC2)c2ccccc2C)cc1 (configuration not stated),-,-,-,87,-
C(=N\N(c1ccccc1)c1ccccc1)/c1ccc(N2CCOCC2)s1,-,-,-,-,-
COCCCNc1ncnc2c1[nH]c1ccccc12,-,-,-,-,-
Clc1ccccc1OCCN1CCCCC1,-,-,-,88.3,-
Cc1ccc(NC(=O)C2(c3ccccc3)CC2(Cl)Cl)cc1C (configuration not stated),-,-,73.3,67.4,-
O=C(Nc1ccccc1C(=O)N1CCCCCC1)c1ccc(Cl)cc1,-,-,-,-,-
O=C(CSc1nc2[nH]ncc2c(=O)[nH]1)Nc1ccccc1,-,-,-,-,-
COc1ccc(CCN2C(=O)C3C4C=CC(C4)C3C2=O)cc1OC (configuration not stated),-,-,-,-,-
CCOC(=O)Cn1c2ccccc2n2nc(CCC(=O)O)c(=O)nc12,-,-,-,-,-
COC(=O)c1ccc(CSc2nc3ccccc3c(=O)n2-c2ccccc2)o1,-,-,-,-,-
CC1CCCCN1c1nc2nonc2nc1N1CCCCC1C (configuration not stated),-,-,-,-,-
COc1cc2c(cc1OC)C(C)N(C(=O)c1ccc(Br)o1)CC2 (configuration not stated),-,-,-,-,-
CN(Cc1nc(Cc2ccccc2F)no1)Cc1cccc2ncccc12,-,51,-,-,-
CSc1ccc(/C=C/C(=O)Nc2ccccc2)cc1,-,-,-,-,-
Cc1cccc(C)c1NC(=O)CNC(=O)CCC(=O)c1cccs1,-,-,-,-,-
O=C(NCC(=O)N(c1ccc(F)cc1)C(C(=O)NC1CCCC1)c1cccnc1)c1cccs1 (configuration not stated),-,-,-,-,-
S=C(NCc1ccco1)N1CCN(C(c2ccccc2)c2ccccc2)CC1,-,-,64,-,-
COc1ccc2oc(=N)c(C(=O)Nc3ccccc3)cc2c1,-,-,-,-,-
Cc1ccc(CCNC(=O)C2CCC(=O)N2C2CCCC2)cc1 (configuration not stated),-,-,-,-,-
Cc1cc(C)cc(NS(=O)(=O)c2ccc(NC(=S)NC(=O)c3ccc(Br)o3)cc2)c1,-,-,-,95,-
CCn1nnnc1-c1ccc(OC)c(S(=O)(=O)NCc2ccccc2)c1,-,-,.,-,-
SMILES,Diaph inh CS,G6PDH counter,WT yeast gro inh,Lmaj promast,Diaphorase act
O=C(N/N=C/c1ccc(O)cc1)Nc1cccc2nsnc12,-,-,-,53.9,-
S=C(Nc1ccccc1)N1N=C(c2cccs2)CC1c1cccs1 (configuration not stated),-,-,-,74,-
NS(=O)(=O)c1ccc(NC(=S)NC(=O)c2ccc(Br)o2)cc1,-,-,-,-,-
CCc1ccc(N(CC(=O)Nc2nc3ccc(C)cc3s2)S(=O)(=O)c2c(C)noc2C)cc1,-,-,-,52,-
O=C(O)c1ccc(COc2ccc3ccccc3c2/C=C2/NC(=O)N(c3ccccc3)C2=O)cc1,-,-,-,-,-
Cc1n[nH]c(C)c1S(=O)(=O)N1CCCC(C(=O)N2CCN(c3ccc(Cl)cc3)CC2)C1 (configuration not stated),-,-,-,51.7,-
COc1ccc(CCNC(=O)COC(=O)c2ccc(N3CCCC3=O)cc2)cc1OC,-,-,-,-,-
COC(=O)C1=C(C)NC(=S)N(C(C)=O)C1c1ccc(OC)c(OC)c1 (configuration not stated),-,-,-,-,-
Cc1ccc(CN2C(=O)c3ccccc3NC2c2ccccn2)cc1 (configuration not stated),-,-,-,63,-
Cc1ccc(NC(=O)CCSc2nnnn2-c2ccc3c(c2)OCO3)cc1C,-,-,-,-,-
O=C(Nc1cccc(NC(=O)c2ncn[nH]2)c1)c1cccc(Cl)c1,-,-,-,100.0,-
C/C(=N\N=C1\NC(=O)CC(C(=O)O)S1)c1ccc(F)cc1 (configuration not stated),-,-,-,52,-
CC(C)(C)c1ccc(S(=O)(=O)N2CCCCC2)cc1,-,-,-,92,-
Fc1ccc(C2CCCN2Cc2nc(CC3CC3)no2)cc1 (configuration not stated),-,-,-,57,-
Cc1sc2ccccc2[n+]1CCC(C)S(=O)(=O)[O-] (configuration not stated),-,-,-,-,-
COc1ccc(OC)c(S(=O)(=O)N2CCN(C34CC5CC(CC(C5)C3)C4)CC2)c1,-,-,-,-,-
CCOC(=O)c1ccc(NC(=S)N(Cc2cccnc2)Cc2ccco2)cc1,-,-,-,100.2,-
COc1ccc(NC(=O)c2ccc3c(c2)NC(=O)CS3)cc1S(=O)(=O)Nc1ccc(Br)cc1,-,-,-,-,-
CCCN(CCC)CCCNC(=O)c1cc2cc3ccc(OC)cc3nc2o1,-,-,-,96,-
NS(=O)(=O)c1ccc(CCn2c(=S)[nH]c3ccc(F)cc3c2=O)cc1,-,-,-,75.7,-
CCCOc1ccc(N2C(=O)CC(N3CCC(c4nc5ccccc5o4)CC3)C2=O)cc1 (configuration not stated),-,-,-,-,-
COc1ccc(C(OCC2CO2)c2ccc(OC)cc2)cc1 (configuration not stated),-,-,-,-,-
Cc1ccc(-c2cc(-c3ccccc3)nc(N/N=C/c3cccnc3)n2)cc1,.,.,.,-,.
COc1cccc2[nH]c3c(N4CCN(Cc5ccc6c(c5)OCO6)CC4)ncnc3c12,-,-,-,89.0,-
Cc1cccc2cc(C#N)c(N3CCN(C)CC3)nc12,-,-,-,-,-
SMILES,Diaph inh CS,G6PDH counter,WT yeast gro inh,Lmaj promast,Diaphorase act
CC(c1nccs1)N(C)C(=O)CCc1nnc(Cc2c[nH]c3ccccc23)o1 (configuration not stated),-,-,-,-,-
CCOc1ccc(NC(=S)N2CCN(C/C=C/c3ccccc3)CC2)cc1,-,-,-,89.5,-
O=C(Nc1ccc(C(=O)NC2CCCCC2)cc1)c1cncc(Br)c1,-,-,-,-,-
Cc1c(C(C)(C)C)c(C=S)n2ccccc12,-,-,-,62.7,-
Cc1cccc(N2CCN(C(=O)COc3cccc4c3OC(C)(C)C4)CC2)c1C,-,-,-,-,-
C[C@@H]1C=C(C(=O)N2CCN(C)CC2)O[C@H](OCc2ccc(CO)cc2)C1,68.5,-,-,-,-
Cc1ccccc1NC(=S)N/N=C/C(C)c1ccccc1 (configuration not stated),-,-,-,97,-
O=C(NC1CCCCC1)C(c1cccnc1)N(C(=O)CCl)c1ccc(F)cc1 (configuration not stated),-,-,-,78,-
O=c1c2cc(NC(=S)NC3CC3)ccc2nc2n1CCCCC2,-,-,-,-,-
CS(=O)(=O)Nc1ccc(C2=NN(C(=O)c3ccco3)C(c3ccccc3F)C2)cc1 (configuration not stated),-,-,-,-,-
